From ChEMBL document CHEMBL4130549, “Synthesis and bioactivities study of new antibacterial peptide mimics: The dialkyl cationic amphiphiles” (Eur J Med Chem, 2018)
Activity calls are given as the source filed them. The rule behind the calls is not given here.

Legend:
Staphylococcus aureus [1] = experiment: Antibiofilm activity against Staphylococcus aureus ATCC 29213 assessed as bacterial cell viability in biofilm at 4 ug/ml after 24 hrs (reference value: 21.9 log10CFU/ml); assay type: functional
How it was run: (§1)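 Mid-log cells at ~10⁵ CFU/mL grown stationary in 96-well plates (S. aureus in MHB for 24 h; E. coli in M9 with 0.02% casamino acids and 0.5% glycerol for 72 h). After washing, biofilms exposed 24 h at 37 °C to 2-128 µg/mL; detached with trypsin-EDTA, serially plated, viability given as log10 CFU/well against an untreated control.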

[2] = Selectivity index, ratio of HC50 for sheep RBC to MIC for Staphylococcus aureus ATCC 29213; assay type: toxicity; conditions: sheep red blood cells (erythrocytes), read-out: Selectivity Index
How it was run: (§2)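 HC50 from sheep RBC lysis: 5% RBC suspension exposed 1 h at 37 °C to a 5120–10 µg/mL series, with A540 of supernatant scaled to 0.1% Triton X-100. MIC by CLSI broth microdilution in cation-adjusted MHB, ~10^6 CFU/mL, 256–0.5 µg/mL, 37 °C for 16–20 h, duplicates with at least two repeats.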

[3] = Selectivity index, ratio of HC50 for sheep RBC to MIC for Escherichia coli ATCC 25922; assay type: toxicity; conditions: sheep red blood cells (erythrocytes), read-out: Selectivity Index; how it was run: as §2
Staphylococcus aureus [4] = experiment: Bactericidal activity against Staphylococcus aureus ATCC 29213 assessed as time required to kill early exponential phase at 8 ug/ml by time kill assay; assay type: functional
How it was run: (§3)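 Overnight culture diluted 1:10,000 in MHB and shaken at 37 °C, 225 rpm, for 2 h (early exponential) or 5 h (late exponential), then exposed to compound at 6× and 8× MIC in tubes at 37 °C, 225 rpm. Samples (100 µL) taken at intervals, pelleted, resuspended in PBS, and ten-fold dilutions plated on MHA overnight at 37 °C for CFU/mL. Biological replicates.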

Staphylococcus aureus [5] = experiment: Bactericidal activity against Staphylococcus aureus ATCC 29213 assessed as time required to kill early exponential phase at 6 ug/ml by time kill assay; assay type: functional; how it was run: as §3
Staphylococcus aureus [6] = experiment: Bactericidal activity against Staphylococcus aureus ATCC 29213 assessed as time required to kill late exponential phase at 6 to 8 ug/ml by time kill assay; assay type: functional; how it was run: as §3
Escherichia coli [7] = experiment: Bactericidal activity against Escherichia coli ATCC 25922 assessed as time required to kill early exponential phase at 12 to 16 ug/ml by time kill assay; assay type: functional
Escherichia coli [8] = experiment: Bactericidal activity against Escherichia coli ATCC 25922 assessed as time required to kill late exponential phase at 12 to 16 ug/ml by time kill assay; assay type: functional
Staphylococcus aureus [9] = experiment: Antibiofilm activity against Staphylococcus aureus ATCC 29213 assessed as bacterial cell viability in biofilm at 16 ug/ml after 24 hrs (reference value: 21.9 log10CFU/ml); assay type: functional; how it was run: as §1
Staphylococcus aureus [10] = experiment: Antibiofilm activity against Staphylococcus aureus ATCC 29213 assessed as bacterial cell viability in biofilm at 32 ug/ml after 24 hrs (reference value: 21.9 log10CFU/ml); assay type: functional; how it was run: as §1
Staphylococcus aureus [11] = experiment: Antibiofilm activity against Staphylococcus aureus ATCC 29213 assessed as bacterial cell viability in biofilm at 128 ug/ml after 24 hrs (reference value: 21.9 log10CFU/ml); assay type: functional; how it was run: as §1
Escherichia coli [12] = experiment: Antibiofilm activity against Escherichia coli ATCC 25922 assessed as bacterial cell viability in biofilm at 4 ug/ml after 24 hrs (reference value: 25.9 log10CFU/ml); assay type: functional; how it was run: as §1
Escherichia coli [13] = experiment: Antibiofilm activity against Escherichia coli ATCC 25922 assessed as bacterial cell viability in biofilm at 8 ug/ml after 24 hrs (reference value: 25.9 log10CFU/ml); assay type: functional; how it was run: as §1
Escherichia coli [14] = experiment: Antibiofilm activity against Escherichia coli ATCC 25922 assessed as bacterial cell viability in biofilm at 16 ug/ml after 24 hrs (reference value: 25.9 log10CFU/ml); assay type: functional; how it was run: as §1
Escherichia coli [15] = experiment: Antibiofilm activity against Escherichia coli ATCC 25922 assessed as bacterial cell viability in biofilm at 32 ug/ml after 24 hrs (reference value: 25.9 log10CFU/ml); assay type: functional; how it was run: as §1
Escherichia coli [16] = experiment: Antibiofilm activity against Escherichia coli ATCC 25922 assessed as bacterial cell viability in biofilm at 64 ug/ml after 24 hrs (reference value: 25.9 log10CFU/ml); assay type: functional; how it was run: as §1
Escherichia coli [17] = experiment: Antibiofilm activity against Escherichia coli ATCC 25922 at 8 to 128 ug/ml after 72 hrs by crystal violet staining based assay; assay type: functional, organism-based
How it was run: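 Biofilms grown in 24-well plates for about 72 h at 37 °C, treated, stained with 1.0% crystal violet, rinsed, dried, dye taken up in 95% ethanol for 1 h at room temperature, then photographed.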

Escherichia coli [18] = experiment: Antibiofilm activity against Escherichia coli ATCC 25922 after 24 hrs by turbidity method; assay type: functional
How it was run: (§4)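 MBEC: biofilms grown 24 h at 37 °C from 1:1000-diluted exponential-phase culture; planktonic cells removed, twofold dilutions in fresh medium added for 24 h at 37 °C, then fresh medium alone for 24 h recovery. MBEC is the lowest concentration with no visible turbidity.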

Staphylococcus aureus [19] = experiment: Antibiofilm activity against Staphylococcus aureus ATCC 29213 after 24 hrs by turbidity method; assay type: functional; how it was run: as §4
Escherichia coli [20] = experiment: Antibiofilm activity against Escherichia coli ATCC 25922 after 24 hrs by crystal violet staining method; assay type: functional
How it was run: (§5)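 MBIC: twofold dilutions in MHB inoculated with 1:1000-diluted exponential-phase culture (10⁸ CFU/mL), 24 h at 37 °C. Wells rinsed, stained 10 min with 0.1% crystal violet, dye dissolved in ethanol, OD540 read; MBIC80 taken from dose–response versus untreated wells.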

Staphylococcus aureus [21] = experiment: Antibiofilm activity against Staphylococcus aureus ATCC 29213 after 24 hrs by crystal violet staining method; assay type: functional; how it was run: as §5
Escherichia coli [22] = experiment: Ratio of MBEC to MIC for Escherichia coli ATCC 25922 after 24 hrs; assay type: functional
How it was run: (§6)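 For MBEC, biofilms grown 24 h at 37 °C from a 1:1000 dilution of exponential-phase culture, washed, exposed 24 h to two-fold compound dilutions in fresh medium, then recovered 24 h in medium alone; MBEC is the lowest concentration with no turbidity. MIC by CLSI broth microdilution in cation-adjusted MHB, ~10^6 CFU/mL inoculum, 37 °C, 16–20 h.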

Staphylococcus aureus [23] = experiment: Ratio of MBEC to MIC for Staphylococcus aureus ATCC 29213; assay type: functional; how it was run: as §6
Staphylococcus aureus [24] = experiment: Antibacterial activity against Staphylococcus aureus ATCC 29213 after 20 serial passages measured after 16 to 20 hrs by broth microdilution method; assay type: functional, organism-based
How it was run: (§7)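 Sub-MIC serial passaging: after an initial broth microdilution MIC, cells grown at MIC/2 were transferred into a new MIC assay after each 24 h incubation, for 20 passages. MIC was plotted against days to follow resistance development. Passaging controls were norfloxacin for S. aureus and colistin for E. coli.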

Escherichia coli [25] = experiment: Antibacterial activity against Escherichia coli ATCC 25922 after 20 serial passages measured after 16 to 20 hrs by broth microdilution method; assay type: functional, organism-based; how it was run: as §7

Question: What does the source list for CCCCCCCCCN(CCCCCCCCC)C(=O)[C@@H](N)CCCCN.Cl.Cl?
Answer: Activity (Staphylococcus aureus [1]): 18.6 log10CFU; selectivity ratio [2]: 133; selectivity ratio [3]: 66.5; Time (Staphylococcus aureus [4]): 0.5 h; Time (Staphylococcus aureus [5]): 120 min; Time (Staphylococcus aureus [6]): 6 h; Time (Escherichia coli [7]): 0.5 h; Time (Escherichia coli [8]): 1 h; Activity (Staphylococcus aureus [9]): 11.5 log10CFU; Activity (Staphylococcus aureus [10]): 9.9 log10CFU; Activity (Staphylococcus aureus [11]): 7.6 log10CFU; Activity (Escherichia coli [12]): 23.9 log10CFU; Activity (Escherichia coli [13]): 8.4 log10CFU; Activity (Escherichia coli [14]): 4.1 log10CFU; Activity (Escherichia coli [15]): 2.1 log10CFU; Activity (Escherichia coli [16]): 0.3 log10CFU; Activity (Escherichia coli [17]): Active; MBEC (Escherichia coli [18]): 128 µg/mL; MBEC (Staphylococcus aureus [19]): 64 µg/mL; MBIC80 (Escherichia coli [20]): 53.9 µg/mL; MBIC90 (Escherichia coli [20]): 73.6 µg/mL; MBIC80 (Staphylococcus aureus [21]): 18 µg/mL; MBIC90 (Staphylococcus aureus [21]): 26.9 µg/mL; Ratio (Escherichia coli [22]): 64; Ratio (Staphylococcus aureus [23]): 64; Activity (Staphylococcus aureus [24]): Active; Activity (Escherichia coli [25]): Active
